V-ATPase pHluor = yeast V-ATPase proton transport regulation by pHLuorin. S. cerevisiae, pHLuorin cytosolic pH fluorescence. response, % at 10 µM. hit rate 0.37% among 350,000; in the data active = response mostly above about 7.3%, no sharp cut-off; inactive = mostly below about 5.4%; also: actives read high
ADAM17 inh = ADAM17 inhibition, QFRET primary screen | inhibition, % at 6.95 µM | P78536 | hit rate 0.83% among 370,000 | AID 720648 | recombinant ADAM17, EDANS/DABCYL FRET peptide cleavage;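 active = inhibition above the mean of compounds lying between control limits plus 3 SD, set per campaign, cut at about 8.5% in these data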;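 also: 0% = DMSO-only wells as the low control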
MPTP block = inhibitors of mitochondrial permeability transition pore; isolated mouse mitochondria, Ca2+ swelling absorbance, 30 min; inhibition, % at 10 µM; hit rate 1.4% among 360,000; AID 602449;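 active = inhibition of 50% or more, scaled per plate between neutral and stimulator controls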;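 also: 0% = DMSO wells given calcium and 100% = 1 mM EGTA wells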
Lipid droplet = modulators of hepatic lipid droplet formation. AML12 mouse hepatocytes, oleate lipid droplets, BODIPY imaging. inhibition, % at 6.5 µM. hit rate 0.4% among 240,000;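 active = lipid droplet intensity inhibited by at least 50%, with more than 500 cells counted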
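Assay system: AML12 mouse liver cells | Compound dosing: One dose, 6.5 µM compound | Read-out basis: Droplet intensity reduction, % inhibition | Measured by: Fluorescence imaging, 20x objective, two fields per well | Schedule: Overnight treatment with compound plus oleate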
aDG glyco act = increases alpha dystroglycan glycosylation | hit rate 0.22% among 360,000 | Pro5-aDG cells, alpha-DG glycosylation AlphaScreen (IIH6); 0% Pro5, 100% B10-LARGE cell signal | activation, % at 10 µM;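 active = activation of at least 8% versus controls, or a plate z-score of at least 8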;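 also: Pro5 are CHO cells carrying HIG-tagged alpha-DG that lacks glycosylation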
ADAM10 inh = inhibitors of human ADAM10. O14672. recombinant ADAM10, EDANS/DABCYL FRET peptide cleavage, 3 h. inhibition, % at 7 µM. hit rate 0.62% among 370,000;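 active = inhibition above a per-campaign cutoff equal to the mean of compounds falling between control-based bounds plus 3 SD, cut at about 20% in these data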;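 also: 0% = DMSO wells while the 100% control is not disclosed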
Target sequence (O14672 214-748 limits assumed): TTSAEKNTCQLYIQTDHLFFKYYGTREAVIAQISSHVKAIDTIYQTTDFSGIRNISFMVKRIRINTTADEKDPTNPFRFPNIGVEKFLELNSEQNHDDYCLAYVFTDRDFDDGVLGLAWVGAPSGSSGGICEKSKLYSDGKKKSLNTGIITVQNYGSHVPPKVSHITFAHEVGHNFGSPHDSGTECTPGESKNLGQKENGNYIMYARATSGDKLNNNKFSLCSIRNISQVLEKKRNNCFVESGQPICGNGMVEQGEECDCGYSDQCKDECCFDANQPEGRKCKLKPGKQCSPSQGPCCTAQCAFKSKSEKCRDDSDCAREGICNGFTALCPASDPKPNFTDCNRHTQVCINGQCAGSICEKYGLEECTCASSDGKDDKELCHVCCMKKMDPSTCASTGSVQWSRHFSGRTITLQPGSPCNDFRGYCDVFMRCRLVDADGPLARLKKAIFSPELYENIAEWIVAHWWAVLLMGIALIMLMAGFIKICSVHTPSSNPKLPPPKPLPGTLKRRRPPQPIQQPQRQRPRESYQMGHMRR
aDG glyco conf = confirmation of alpha dystroglycan glycosylation activators. shares compounds with aDG glyco act. Pro5-aDG cells, alpha-DG glycosylation, IIH6 AlphaLISA; scaled to LARGE-overexpressing B10 cells as 100%. activation, % at 10 µM (by protocol). hit rate 17% among 600. AID 651671;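 active = activation of at least 7% in one or more replicates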;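 also: cells exposed to compound for two days before detection; 0% = DMSO-treated Pro5 cells and 100% = DMSO-treated B10-LARGE cells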
Numbers without * were called inactive; x = no result given. Shown are actives, neighbours in structure and some others; about 3.1% of the full set was active somewhere.

SMILES | V-ATPase pHluor | ADAM17 inh | MPTP block | Lipid droplet | aDG glyco act | ADAM10 inh | aDG glyco conf
CN1Cc2nnn(Cc3ccccc3)c2-c2cc(F)ccc2S1(=O)=O | x | -4 | x | x | x | 0 | x
COC(=O)C1CN(Cc2cn(Cc3ccc(Cl)cc3)nn2)CCS(=O)(=O)N1Cc1ccc(OC)cc1 (stereo unspecified) | x | -2 | x | x | x | -22 | x
O=[N+]([O-])c1cc(-c2nc(-c3ccncc3)no2)ccc1Cl | 3 | 3 | 2 | 2 | 0 | -2 | x
CC1CC1C(=O)Nc1nc(-c2ccccn2)cs1 (stereo unspecified) | 0 | -2 | -3 | 7 | 5.1* | 3 | 1
C=CCNC(=S)N/N=C(\C)c1ccc(OC)cc1 | x | 1 | 1 | -1 | 12* | 2 | 1
COC(=O)[C@]12C[C@H](CC(=O)N3CCCCC3)C(=O)N(Cc3cccc4ccccc34)C1=C[C@H](COCc1ccccc1)O[C@@H]2C | x | 5 | x | x | x | 8 | x
CCCC[C@H](C(=O)N(C)c1cccc(OC)c1)[C@@H](O)c1ccc2ccccc2c1 | x | 7 | x | x | x | 11 | x
Cn1c(=N)n(CC(=O)c2ccc(Br)cc2)c2ccccc21 | -1 | -3 | 0 | x | 4.8* | -4 | 6.1*
O=C(Nc1ccc(S(=O)(=O)NC2=NCCCCC2)cc1)c1ccc(Cl)c([N+](=O)[O-])c1 | -6 | 3 | -2 | x | 0 | -8 | x
Cc1c(Cl)ccc2c(C(N)=O)cc(-c3ccccn3)nc12 | 0 | 0 | 1 | 10 | 4.1* | -5 | 1
O=C(CSc1nc2ccccc2o1)NN=C/C=C\c1ccccc1[N+](=O)[O-] | x | 4 | x | x | x | 4 | x
COc1ccc(CCN(C)C(=O)c2cc(-c3ccccc3)nc3ccc(C)cc23)cc1OC | 0 | 0 | 0 | -14 | 7.8* | 0 | 0
Cc1cc(NC(=O)C2CCCN(S(=O)(=O)c3c(C)noc3C)C2)no1 (stereo unspecified) | 2 | 0 | -1 | x | 0 | -4 | x
Cc1cc(C)cc(SCc2noc(C(=O)NCCN(C)C)c2C(=O)NCCN(C)C)c1 | 1 | -4 | -1 | x | 7.2* | 5 | 1
CCC[C@H]1[C@@H](NC(=O)c2ccc(N(C)C)cc2)CC[C@@]23CCCN2C(=O)CCC[C@@H]13 | x | -8 | x | x | x | -4 | x
COc1ccc(C(=O)NC(=S)N2CCCCC2)cc1 | 1 | -5 | 0 | -19 | 3.6* | -1 | -1
COc1cc(/C=C/C(=O)Nc2nc3ccc(S(=O)(=O)NC(C)C)cc3s2)cc(OC)c1OC | -2 | -30 | 0 | 1 | 8.2* | -82 | 6.1*
CCC(C)Sc1nc2c(cnn2-c2ccccc2)c(=O)[nH]1 (stereo unspecified) | 1 | 5 | 2 | 0 | 7.7* | -3 | 0
O=C(Nc1ccc(F)cc1)N[C@@H]1C[C@@H]2O[C@H](CO)CC[C@@H]2O[C@@H]1CCc1ccc(C2=CCCC2)cc1 | x | 7 | x | x | x | 6 | x
Cc1noc(/C=C/N(C)C)c1S(=O)(=O)N1CCC(C(=O)Nc2ccc(Cl)cc2)CC1 | 1 | 1 | 0 | 3 | 8.6* | 3 | 2
COc1cc(CNC(=O)Nc2nc(C(N)Cc3ccc(Cl)cc3)cs2)cc(OC)c1OC (stereo unspecified) | x | -3 | 4 | x | 5.8* | -6 | 5.9*
Cn1c(CC2C(=O)Nc3ccc(Br)cc32)nc2ccccc2c1=O (stereo unspecified) | 2 | -2 | -1 | -4 | 5.2* | 1 | -1
CCOc1ccc(N=Cc2ccc(N(C)C)cc2)c(O)c1 | 2 | x | 2 | x | 4 | x | x
COc1cccc(C(C(=O)NC2CCCC2)N(CCC(C)C)C(=O)CCC(=O)Nc2cc(C)on2)c1 (stereo unspecified) | 0 | -4 | 0 | 23 | 0 | 7 | x
Cc1ccc2c(c1)C1CS(=O)(=O)N(CC(C)C)CN1C2 (stereo unspecified) | x | 3 | x | x | x | 5 | x
SMILES | V-ATPase pHluor | ADAM17 inh | MPTP block | Lipid droplet | aDG glyco act | ADAM10 inh | aDG glyco conf
O=C1CC(N2CCCN(Cc3ccccc3)CC2)=NC(=O)N1c1ccc(Br)cc1 | x | -11 | x | x | x | -28 | x
Cc1ccc(S(=O)(=O)Nc2ccc3c(c2)n(C)c(=O)n3C)c(C)c1 | 0 | 0 | -2 | -1 | 0 | 1 | x
C=CCNC(=S)N/N=C/c1ccc(OCc2ccccc2Cl)cc1 | 1 | 7 | 1 | 33 | 6.5* | 6 | 0
O=C(O)c1ccc(N2CCN(c3ccc(Cl)cc3)CC2)c([N+](=O)[O-])c1 | 0 | 0 | 0 | x | 0 | 5 | x
Cc1ccc(SCC(=O)Nc2cccnc2)cc1 | 3 | -8 | -2 | x | 0 | 1 | x
O=C(Nc1ccc(OC(F)(F)F)cc1)c1ccc2nccnc2c1 | -1 | -7 | -2 | 12 | 5.5* | -10 | 0
O=S(=O)(CC1NCc2cc(F)ccc21)NC1CCCC1 (stereo unspecified) | x | -7 | x | x | x | -9 | x
CN(c1ccccc1)S(=O)(=O)c1ccc(C(=O)NCc2cccs2)cc1 | -5 | -2 | 1 | -1 | 2.5* | -5 | 0
COc1ccc(-c2csc(C(O)c3ccc(OC)cc3)n2)cc1 (stereo unspecified) | x | -2 | 5 | x | 0 | -16 | x
O=C(NCc1ccccc1)c1ccc2nc(N3CCOCC3)sc2c1 | 3 | -3 | 0 | 9 | 0 | -5 | x
CCCC(=O)N1CCC[C@]2(CC[C@H](CCC(=O)OCC)O2)C1 | x | 1 | x | x | x | 1 | x
CCOc1ccc(N=Cc2ccc([N+](=O)[O-])cc2)c(O)c1 | 4 | -4 | 1 | x | 5.9* | -22 | 2
Cn1c(=N)n(CC(=O)c2ccc(F)cc2)c2ccccc21 | 8 | -3 | 0 | x | 3.8* | -5 | 3
O=C(CCN1CCCCC1)c1ccccc1 | -5 | 2 | 4 | 6 | 4.7* | -11 | 0
CCN1CCc2c(sc(NC(=O)c3ccc(S(=O)(=O)N4CCCCCC4)cc3)c2C(=O)NC)C1 | -1 | -4 | 1 | -2 | 26* | -10 | 0
O=C(Nc1ccc(-n2cc(Cl)cn2)cc1)c1ccncc1 | 2 | 1 | 0 | 2 | 2.8* | 0 | 1
Cc1cc(C)n(-c2nc(SCCN3CCOCC3)c3c4c(sc3n2)CCCC4)n1 | 2 | -12 | 2 | x | 2.6* | -18 | 2
CN(C(=O)CSc1ncnc2ccccc12)C1CCS(=O)(=O)C1 (stereo unspecified) | 2 | 0 | -1 | x | 4.5* | -5 | -1
O=C(c1ccc2c(c1)OCO2)N(Cc1cccs1)C1(C(=O)NC2CCCCC2)CCCCC1 | 1 | 2 | 6 | -18 | 7.4* | 2 | 0
Cc1cc(C)cc(NC(=O)C2CCCN(S(=O)(=O)c3c(C)noc3C)C2)c1 (stereo unspecified) | 2 | -3 | 0 | -19 | 3.1* | 3 | 0

Bioassay records deposited in PubChem by several laboratories.
